Assay results from different studies.
Compare with care: the assays were run in different laboratories.
Target: Bone morphogenetic protein receptor type-1B (BMPR1B, Homo sapiens, UniProt O00238)

| SMILES | observed | method | tested at | remaining binding [%] |
| --- | --- | --- | --- | --- |
| O=C(NCCCN1CCOCC1)c1ccc(Nc2nccc(-c3cc4ccccc4s3)n2)cc1 | binding | competition with immobilised ligand | 1 µM | 34 |
| O=C(Nc1c[nH]nc1C(=O)NC1CCNCC1)c1cc(F)cc(F)c1 | binding | competition with immobilised ligand | 1 µM | 84 |
| COc1ccnn2ncc(-c3ccnc(N(C)C)n3)c12 | binding | – | 1 µM | 51 |
| COc1cnc(Nc2cccc(S(N)(=O)=O)c2)nc1N1CCN(c2ccccc2)C(=O)C1 | binding | competition with immobilised ligand | 1 µM | 100 |
| CN([C@@H]1CCc2c(CC(=O)O)c3cc(S(C)(=O)=O)ccc3n2C1)S(=O)(=O)c1ccc(F)cc1 | cell-free assay | competition with immobilised ligand | 1 µM | 100 |
| COc1ncc2cc3ccccc3nc2c1C#N | cell-free assay | competition with immobilised ligand | 5 µM | 89 |
| CN(CCCC(F)(F)F)c1nccc(-c2cnn3ncccc23)n1 | binding | – | 1 µM | 93 |
| Cc1cc(C)c(-n2ccn3nc(-c4cccnc4)cc23)cc1NC(=O)c1cc(C#N)cc(S(F)(F)(F)(F)F)c1 | cell-free assay | competition with immobilised ligand | 0.1 µM | 72.3 |
| Cc1cnn2ncc(-c3ccnc(N(C)C)n3)c2c1 | binding | – | 1 µM | 67 |
| CNC(=O)[C@@H]1CC[C@@H](n2c(-c3ccc4cnccc4c3)nc3ccc(C(=O)NCc4cccc(C(N)=O)c4)cc32)C1 | binding | competition with immobilised ligand | 1 µM | 80 |
| C[C@@H](c1ccc(-n2cnc3c(N)ncnc32)cc1)N1CCc2nn(C)c(Cc3ccccc3)c2C1=O | binding | competition with immobilised ligand | 0.1 µM | 84 |
| COc1ccc2c(c1)O[C@H](c1ccc(OC)c(OC)c1)C[C@@H]2NC(=O)C1(c2ccc3c(c2)OC(F)(F)O3)CC1 | cell-free assay | competition with immobilised ligand | 1 µM | 100 |
| N[C@@H]1CCN(c2nccc(-c3cnn4ncccc34)n2)C1 | binding | – | 1 µM | 94 |
| CC1=C(C#N)C(c2ccc3c(c2)c(NC(=O)c2ccccc2C)nn3C)C(C#N)=C(C)N1 | cell-free assay | competition with immobilised ligand | 1 µM | 91 |
| CC1CCCN1c1nccc(-c2cnn3ncccc23)n1 (stereo not shown) | binding | – | 1 µM | 84 |
| O=C(c1ccc(Nc2ncc(Cl)c(-c3cc4ccccc4s3)n2)cc1)N1CCC(N2CCCC2)CC1 | binding | competition with immobilised ligand | 1 µM | 62 |
| O=C(NCc1ncc(C(F)(F)F)cc1Cl)c1ccc2c(c1)C1(CCS(=O)(=O)CC1)[C@H](C1CC1)N2S(=O)(=O)c1ccc(F)cc1 | cell-free assay | competition with immobilised ligand | 1 µM | 93 |
| C[C@H]1CCN(c2nccc(-c3cnn4ncccc34)n2)C1 | binding | – | 1 µM | 60 |
| CSc1cccnc1N1CCN(Cc2nc3ccccc3[nH]2)CC1 | cell-free assay | competition with immobilised ligand | 1 µM | 80 |
| Cc1cnc(Nc2ccc(C(=O)N3CCC(N4CCCC4)CC3)cc2)nc1-c1cc2ccccc2s1 | binding | competition with immobilised ligand | 1 µM | 26 |
| CN(c1nccc(-c2cnn3ncccc23)n1)C1CC1 | binding | – | 1 µM | 76 |
| O=c1nc(-c2ccccn2)sc2ccccc12 | cell-free assay | competition with immobilised ligand | 1 µM | 75 |
